Assay outcomes deposited in PubChem BioAssay by Broad Institute.
Many of the other results were omitted from the sample, so hits are more common in it than they were.
T cruzi growth-1 = T. cruzi intracellular proliferation inhibitors, primary screen, cell-based, beta-gal Tulahuen parasites, NIH3T3 host, luminescence; AID 624255, 2012; 77,000 compounds, 5.9% hits; inhibition, % at 8.34 µM; T. cruzi beta-gal in NIH3T3, GalScreen luminescence, 90 h;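 active = mean inhibition above about 93%, with at least 55% of replicates each passing it, limit read from the data, passing the limit was not always enough; inconclusive = only one of those two conditions holds; inactive = neither condition holds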
IDH1 R132H inh = inhibitors of IDH1 R132H reductase, primary screen, biochemical, plate reader, single point; diaphorase/resazurin fluorescence, 60 min; inhibition, % at 10 µM; 70,000 compounds, 0.18% hits; AID 624101, 2012; in the data active = inhibition above about 34%; inconclusive = no clear call, values can overlap the other calls; inactive = below about 11%
Target sequence (O75874 whole entry R132H): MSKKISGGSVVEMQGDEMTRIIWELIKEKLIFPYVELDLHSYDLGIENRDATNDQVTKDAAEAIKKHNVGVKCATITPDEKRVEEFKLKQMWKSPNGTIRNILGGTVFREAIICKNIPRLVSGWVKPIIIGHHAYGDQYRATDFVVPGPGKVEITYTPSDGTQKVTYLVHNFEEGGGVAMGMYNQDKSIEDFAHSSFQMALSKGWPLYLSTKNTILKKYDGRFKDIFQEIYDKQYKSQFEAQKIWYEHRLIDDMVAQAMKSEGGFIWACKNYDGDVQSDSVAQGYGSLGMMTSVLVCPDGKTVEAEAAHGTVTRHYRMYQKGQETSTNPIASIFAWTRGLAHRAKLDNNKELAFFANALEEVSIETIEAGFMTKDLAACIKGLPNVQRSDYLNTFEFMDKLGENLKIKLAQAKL
KDM4C inh = inhibitors of GASC-1 (KDM4C) histone demethylase, primary screen, biochemical, single concentration HTS. inhibition, % at 12.5 µM. GST-KDM4C 2-372, H3K9me3 peptide, LANCE TR-FRET. 96,000 compounds, 0.15% hits. Lysine-specific demethylase 4C (Homo sapiens), Q9H3R0;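 active = mean replicate inhibition above about 25%, with at least 55% of replicates also reaching it, limit read from the data, passing the limit was not always enough; inconclusive = only one of those two conditions met; inactive = neither condition met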
Target sequence (Q9H3R0 2-372 limits assumed): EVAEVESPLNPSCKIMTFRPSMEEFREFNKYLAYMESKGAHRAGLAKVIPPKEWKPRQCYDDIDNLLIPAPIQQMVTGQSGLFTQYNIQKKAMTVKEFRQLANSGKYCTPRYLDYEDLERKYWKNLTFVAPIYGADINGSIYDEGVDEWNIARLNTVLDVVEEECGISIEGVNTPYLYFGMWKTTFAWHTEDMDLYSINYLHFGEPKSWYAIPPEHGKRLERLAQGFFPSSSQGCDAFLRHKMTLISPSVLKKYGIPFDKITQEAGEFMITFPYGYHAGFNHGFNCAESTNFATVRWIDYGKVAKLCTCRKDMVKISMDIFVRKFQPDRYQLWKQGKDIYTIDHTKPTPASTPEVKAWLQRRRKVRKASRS
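reagent = H3K9me3 peptide substrate, Fe(II), 2-oxoglutarate | system = GST-tagged GASC-1 (JMJD2C) catalytic fragment, aa 2-372 | amount = enzyme final amount 10 nM | read-out = Fall in 671/618 emission ratio as inhibition | medium = HEPES buffer, pH 7.5, plus ascorbate | schedule = 30 min reaction, 60 min detection, RT | measured by = LANCE TR-FRET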
T cruzi growth-2 = T. cruzi intracellular proliferation inhibitors, confirmation, cell-based, NIH3T3 host, beta-gal parasite, luminescence, cherry-pick. shares compounds with T cruzi growth-1. T. cruzi beta-gal in NIH3T3, GalScreen luminescence, 90 h. inhibition, % at 8.35 µM. 5,600 compounds, 72% hits. AID 651739, 2012;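 active = mean replicate inhibition above about 95% and at least 55% of replicates individually reaching it, limit read from the data; inconclusive = only one of the two criteria is met; inactive = neither criterion is met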
T cruzi growth-3 = inhibitors of intracellular T. cruzi replication, confirmation, NIH3T3 host cells, beta-gal parasites, cherry-pick, set 2; AID 651740, 2012; inhibition, % at 2.09 µM; T. cruzi beta-gal in NIH3T3, GalScreen luminescence, 90 h; shares compounds with T cruzi growth-1; 5,600 compounds, 21% hits;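 active = mean inhibition above about 95%, with at least 55% of replicates also reaching it, limit read from the data; inconclusive = meets just one of the two conditions; inactive = meets neither condition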
NIH3T3 tox = cytotoxicity in mouse NIH/3T3 fibroblasts, confirmation, cytotoxicity control for T. cruzi proliferation inhibitor project, cell-based, cherry-pick, single point; shares compounds with T cruzi growth-1; NIH/3T3 viability, CellTiter-Glo ATP luminescence, 90 h; cytotoxicity (signal decrease), % at 8.35 µM; 5,600 compounds, 14% hits; AID 651742, 2012;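 active = mean signal decrease across replicates above about 35% based on untreated-well scatter, with enough replicates individually passing, limit read from the data; inconclusive = no rule stated though some were filed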
3T3 cytotox 2 = NIH/3T3 fibroblast cytotoxicity, confirmation, cytotoxicity control, cell-based, cherry-pick, single point, set 2; shares compounds with T cruzi growth-1; NIH/3T3 viability, CellTiter-Glo ATP luminescence, 90 h; inhibition, % at 24.9 µM; 5,600 compounds, 56% hits; AID 651744, 2012;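 active = mean loss of cell viability signal at or above a set limit, and enough replicates individually reaching it; inconclusive = meets only the mean limit or only the replicate share; inactive = meets neither condition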
Large screens that a line does not name were inactive (follow-up assays come after a bar, where shown).

C/C=C/c1ccc2c(c1)O[C@H](CN(C)Cc1ccncc1)[C@@H](C)CN([C@H](C)CO)S2(=O)=O	T cruzi growth-1 107.9, IDH1 R132H inh 42.5 | T cruzi growth-2 97.3 | T cruzi growth-3 inconclusive | NIH3T3 tox 44.6 | 3T3 cytotox 2 73.6
CC(C)NC[C@@H]1[C@H](c2ccc(C3=CCCCC3)cc2)[C@H](CO)N1C(=O)NC(C)C	T cruzi growth-1 121 (no result: IDH1 R132H inh) | T cruzi growth-2 106 | T cruzi growth-3 98 | NIH3T3 tox inactive | 3T3 cytotox 2 105
COc1ccc(OC)c(NC(=O)CSc2nnc(-c3ccc(F)cc3)n2C)c1	none (no result: T cruzi growth-1, KDM4C inh)
C[C@@H]1CCCCO[C@@H](CN(C)C(=O)Nc2cccc3ccccc23)[C@@H](C)CN([C@@H](C)CO)C(=O)c2cc(NC(=O)C3CCCCC3)ccc2O1	T cruzi growth-1 inconclusive (no result: IDH1 R132H inh) | T cruzi growth-2 110 | T cruzi growth-3 inactive | NIH3T3 tox inactive | 3T3 cytotox 2 inactive
C[C@H](CO)N1C[C@H](C)[C@@H](CN(C)Cc2ccc(Cl)c(Cl)c2)Oc2ccc(NC(=O)Cc3ccccc3)cc2C1=O	none (no result: IDH1 R132H inh)
OC[C@H]1[C@@H](c2ccc(C#Cc3ccccc3)cc2)[C@H]2CN(CC3CCOCC3)CCCCN21	none (no result: IDH1 R132H inh)
COc1ccc(-c2ccc3c(c2)[C@@H]2[C@@H](CCN2C(=O)NC(C)C)[C@H](CO)N3C)cc1	none (no result: IDH1 R132H inh)
C[C@@H]1CCCCO[C@@H](CN(C)CC2CC2)[C@@H](C)CN([C@H](C)CO)C(=O)c2cc(NC(=O)Nc3ccc(F)cc3)ccc2O1	none
COc1ccc(C#Cc2cnc3c(c2)C(=O)N([C@H](C)CO)C[C@H](C)[C@H](CN(C)C)O3)cc1	T cruzi growth-1 101 | T cruzi growth-2 inactive | T cruzi growth-3 inactive | NIH3T3 tox inactive | 3T3 cytotox 2 65
Cc1ccc(NC(=O)CSc2nc(-c3cccs3)cc(C(F)(F)F)n2)c([N+](=O)[O-])c1	none (no result: T cruzi growth-1, KDM4C inh)
CC(C)CC#Cc1ccc2c(c1)O[C@H](CN(C)C(=O)c1ccncc1)[C@H](C)CN([C@@H](C)CO)S2(=O)=O	none
COCC#Cc1ccc([C@@H]2[C@H](CO)N3CCCCN(S(=O)(=O)c4ccccc4C)C[C@@H]23)cc1	none (no result: IDH1 R132H inh)
C[C@@H]1CCCCO[C@@H](CN(C)C(=O)Nc2ccc3c(c2)OCO3)[C@H](C)CN([C@@H](C)CO)C(=O)c2cc(NC(=O)CCCN(C)C)ccc2O1	none
C[C@H]1CN([C@@H](C)CO)C(=O)c2cccc(NC(=O)Nc3cccc4ccccc34)c2O[C@@H]1CN(C)C(=O)Nc1ccc(F)cc1	none
COc1cccc(-c2ccc([C@H]3[C@@H](CO)N4CCCCN(C(=O)c5ccc6c(c5)OCO6)C[C@@H]34)cc2)c1	none (no result: IDH1 R132H inh)
C[C@@H]1CCCCO[C@H](CN(C)C(=O)Nc2ccc(C(F)(F)F)cc2)[C@@H](C)CN([C@@H](C)CO)C(=O)c2cc(NC(=O)NC3CCCCC3)ccc2O1	T cruzi growth-1 121 (no result: IDH1 R132H inh) | T cruzi growth-2 105 | T cruzi growth-3 115 | NIH3T3 tox inactive | 3T3 cytotox 2 inactive
COc1cccc(CN(C)C[C@@H]2OCc3ccccc3-c3ccccc3C(=O)N([C@@H](C)CO)C[C@@H]2C)c1	none (no result: IDH1 R132H inh)
CNC[C@@H]1OCCCC[C@@H](C)Oc2ccc(NC(=O)c3ccccc3)cc2C(=O)N([C@H](C)CO)C[C@@H]1C	none
CN1C(=O)c2cc(NC(=O)c3cscn3)ccc2OC[C@H]2O[C@@H](CC(=O)N3CCCCC3)CC[C@H]21	none (no result: IDH1 R132H inh)
C[C@H]1CN([C@@H](C)CO)S(=O)(=O)c2ccc(-c3ccccc3)cc2O[C@@H]1CN(C)C(=O)Nc1ccccc1F	none
CCC(=O)N1CC[C@H]2[C@@H]1c1cc(-c3ccc(OC)cc3)ccc1N(C)[C@H]2CO	T cruzi growth-1 104.9 (no result: IDH1 R132H inh) | T cruzi growth-2 108.2 | T cruzi growth-3 inactive | NIH3T3 tox inactive | 3T3 cytotox 2 inactive
COCC(=O)Nc1ccc2c(c1)[C@@H]1C[C@H](CC(=O)NCc3ccccc3)O[C@@H](CO)[C@@H]1O2	none (no result: T cruzi growth-1, IDH1 R132H inh)
Cc1ccc(C(C)C)c(OCC(=O)Nc2sc3c(c2C(N)=O)CCC(C)C3)c1 (stereo unspecified)	none (no result: T cruzi growth-1, KDM4C inh)
CCc1ccc(-n2c(SCC(=O)Nc3cccc(C)c3)nnc2-c2ccccc2)cc1	none (no result: T cruzi growth-1, KDM4C inh)
Cc1ccc(-c2ccc3c(c2)O[C@H](CN(C)C(=O)Nc2ccc(F)cc2)[C@@H](C)CN([C@H](C)CO)S3(=O)=O)cc1	none
CCOC(=O)c1c(NC(=O)C(C)Oc2ccccc2)sc(C)c1C (stereo unspecified)	none (no result: T cruzi growth-1, KDM4C inh)
COCC#Cc1ccc2c(c1)O[C@@H](CN(C)Cc1cncnc1)[C@H](C)CN([C@@H](C)CO)S2(=O)=O	T cruzi growth-1 106 | T cruzi growth-2 106 | T cruzi growth-3 inactive | NIH3T3 tox inactive | 3T3 cytotox 2 36
COc1ccccc1-c1ccc2c(c1)O[C@@H](CN(C)C(C)=O)[C@@H](C)CN([C@H](C)CO)S2(=O)=O	none
CCC(=O)N1CC[C@@H]2[C@H]1c1cc(-c3ccc(C#N)cc3)ccc1N(C)[C@H]2CO	none (no result: IDH1 R132H inh)
COc1ccc(-c2ccc([C@@H]3[C@H](CO)N4CCCCN(C(=O)c5ccc(F)cc5)C[C@@H]34)cc2)cc1	none (no result: IDH1 R132H inh)
C[C@H](CO)N1C[C@H](C)[C@H](CN(C)Cc2ccc(Oc3ccccc3)cc2)Oc2ccc(NC(=O)Cc3ccccc3)cc2C1=O	T cruzi growth-1 inconclusive | T cruzi growth-2 inactive | T cruzi growth-3 inactive | NIH3T3 tox inactive | 3T3 cytotox 2 102
CC1CCc2c(sc3ncn(CC(=O)Nc4ccccc4C(F)(F)F)c(=O)c23)C1 (stereo unspecified)	none (no result: T cruzi growth-1, KDM4C inh)
Cc1ccc(NC(=O)CCn2nc(-c3ccccc3)c3ccccc3c2=O)cc1	none (no result: T cruzi growth-1, KDM4C inh)
COc1ccc(C#Cc2cnc3c(c2)C(=O)N([C@@H](C)CO)C[C@@H](C)[C@H](CN(C)CC2CCCC2)O3)cc1	T cruzi growth-1 111 (no result: KDM4C inh) | T cruzi growth-2 99 | T cruzi growth-3 inactive | NIH3T3 tox 118 | 3T3 cytotox 2 104
CC(Oc1cccc(NC(=O)c2cccc([N+](=O)[O-])c2)c1)C(=O)c1cccc(Cl)c1 (stereo unspecified)	none (no result: T cruzi growth-1, KDM4C inh)
COCC#Cc1ccc2c(c1)O[C@H](CN(C)S(=O)(=O)c1ccc(F)cc1)[C@H](C)CN([C@@H](C)CO)S2(=O)=O	T cruzi growth-1 100.6 | T cruzi growth-2 inactive | T cruzi growth-3 inactive | NIH3T3 tox inactive | 3T3 cytotox 2 55.0
CN1c2ccc(-c3cccc(F)c3)cc2[C@@H]2[C@@H](CCN2C(=O)Cc2cccnc2)[C@@H]1CO	none (no result: IDH1 R132H inh)
CN(CC(=O)Nc1ccc(Cl)c(C(F)(F)F)c1)S(=O)(=O)c1ccc(F)cc1	none (no result: T cruzi growth-1, KDM4C inh)
